Bioassay records as filed in PubChem.
Cneo AK release: causes C. neoformans cell lysis. lysis activity, % at 15 µM. adenylate kinase release luminescence, 4 h; normalised: neutral wells 0, clomiphene wells 100. actives 0.2% (n = 360,000);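 active means mean lysis activity across replicates of at least 80%, whatever share of replicates individually reach that level; inactive means mean lysis activity below 80%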
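Assay system: Cryptococcus neoformans yeast cells / Dosing: single-point compound dose / Timing: 4 h at 37 °C static, read 1 h later / Measured by: luminescence of released adenylate kinase using an AK detection reagent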
esBAF inh: SWI/SNF esBAF complex inhibition; mouse ES cells, Bmi1-luciferase knock-in reporter, 24 h; 100% = twice the neutral-well signal; reporter increase, % at 12.5 µM; actives 2% (n = 350,000); in the data active means activation above about 40%; inconclusive means no clear call, values can overlap the other calls;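 further: a rise in the Bmi1 reporter signal indicates esBAF inhibition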
Env fusion inh: HIV envelope-mediated fusion inhibition; HeLa-JRFL Env/CEM21 cell fusion, luciferase; inhibition, % at 12.3 µM; actives 1.1% (n = 360,000);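 active means mean replicate inhibition score of at least 50 and every replicate individually at or above 50; inconclusive means only one of the two criteria met; inactive means mean below 50 and not all replicates reaching 50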
MITF act: MITF TRPM1 promoter activation in melanoma cells; SK-MEL-5 TRPM1-promoter luciferase, 24 h; % of positive control, neutral wells = 0; activation, % at 12.5 µM; actives 0.75% (n = 300,000);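 active means mean activation of at least 80% with every replicate also reaching 80%; inconclusive means mean reaches 80% but some replicate falls short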
ERAP1 HTS inh: inhibitors of human ERAP1 aminopeptidase; Q9NZ08; recombinant ERAP1, Leu-AMC fluorescence, 60 min; inhibition, % at 10.7 µM; actives 0.15% (n = 340,000);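 active means mean replicate inhibition of at least 30%, or all replicates individually reaching that 30% level; inactive means mean below 30% and not every replicate reaching it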
Target sequence (Q9NZ08 whole entry, looked up): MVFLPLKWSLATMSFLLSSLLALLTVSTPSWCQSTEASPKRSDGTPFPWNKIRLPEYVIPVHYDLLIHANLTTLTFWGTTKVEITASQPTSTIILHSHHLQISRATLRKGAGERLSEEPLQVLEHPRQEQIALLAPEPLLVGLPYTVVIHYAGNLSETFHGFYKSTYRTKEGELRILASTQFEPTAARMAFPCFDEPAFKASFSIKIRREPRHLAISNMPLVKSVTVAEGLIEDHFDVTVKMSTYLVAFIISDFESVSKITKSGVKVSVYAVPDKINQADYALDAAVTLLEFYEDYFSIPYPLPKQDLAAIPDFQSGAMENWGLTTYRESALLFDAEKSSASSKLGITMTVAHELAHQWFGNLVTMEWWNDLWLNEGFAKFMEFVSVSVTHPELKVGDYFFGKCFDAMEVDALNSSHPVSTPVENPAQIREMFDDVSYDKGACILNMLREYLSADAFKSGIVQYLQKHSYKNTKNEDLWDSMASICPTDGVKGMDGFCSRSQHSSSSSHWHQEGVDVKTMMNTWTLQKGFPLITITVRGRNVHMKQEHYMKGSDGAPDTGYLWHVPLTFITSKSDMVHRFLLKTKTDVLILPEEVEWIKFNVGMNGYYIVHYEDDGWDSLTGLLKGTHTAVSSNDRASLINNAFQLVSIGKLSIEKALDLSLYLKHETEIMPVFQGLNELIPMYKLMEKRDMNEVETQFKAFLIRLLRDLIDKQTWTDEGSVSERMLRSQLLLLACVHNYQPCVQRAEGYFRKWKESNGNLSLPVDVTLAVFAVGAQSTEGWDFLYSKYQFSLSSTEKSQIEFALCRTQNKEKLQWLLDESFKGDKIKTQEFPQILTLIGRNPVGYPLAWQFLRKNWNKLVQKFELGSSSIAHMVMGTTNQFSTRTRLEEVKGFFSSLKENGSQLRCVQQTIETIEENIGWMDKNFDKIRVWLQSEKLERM
Wnt bcat act: activators of Wnt/beta-catenin signaling; actives 1.2% (n = 300,000); activation, % at 9.35 µM; AID 743398; Wnt/beta-catenin reporter cell assay, activator, plate reader; in the data active means activation above about 30%, passing the limit was not always enough; inconclusive means no clear call, values can overlap the other calls
Of the large screens only hits and unclear results are named; the others gave an inactive call; ! = not active in a repeat; [ ] = dose if it differs, or a comment. This is a sample that favours compounds with a hit; in the whole collection about 3.5% have one here.

Brc1ccccc1-n1nnc(-c2nccs2)n1	esBAF inh inconclusive, MITF act 90.8, Wnt bcat act 45.1
Cc1ccc2c(c1)C1(C(=O)N2)N2CCCC2C(C(=O)c2ccc3ccccc3c2)C12C(=O)Nc1ccccc12 (stereo unspecified)	esBAF inh 50!
C[C@@H](NC(=O)C[C@@H]1C=C[C@H](NC(=O)Cc2ccccn2)[C@H](CO)O1)c1ccccc1	none (no result: Env fusion inh, MITF act, Wnt bcat act)
O=C(CSc1n[nH]c(=O)n1C1CC1)c1ccc2c(c1)OCCO2	Wnt bcat act 38 (no result: esBAF inh, MITF act, ERAP1 HTS inh)
CCCNS(=O)(=O)c1ccc(NC(=O)c2cccnc2)cc1	Env fusion inh inconclusive (no result: ERAP1 HTS inh)
C[C@H](CO)N1C[C@H](C)[C@H](CN(C)C(=O)c2ccc(F)cc2)Oc2cc(-c3cccc(C#N)c3)ccc2S1(=O)=O	none (no result: MITF act, Wnt bcat act)
Cc1nnc(NC(=O)c2ccc(S(=O)(=O)N3CCCCC3)cc2)s1	Wnt bcat act 62.6
C[C@H]1CCCCO[C@@H](CN(C)C(=O)Nc2ccc(F)cc2)[C@@H](C)CN([C@@H](C)CO)C(=O)c2cc(N(C)C)ccc2O1	none (no result: Cneo AK release, MITF act, ERAP1 HTS inh, Wnt bcat act)
COc1cc(SC)ccc1C(=O)Nc1cccc(C)n1	esBAF inh 45, MITF act 101
Cc1n[nH]c(=S)n1/N=C/c1cccc(OCc2ccccc2)c1	none (no result: Cneo AK release, esBAF inh)
CC1(O)C(c2ccccc2)=Nc2ccccc21 (stereo unspecified)	Wnt bcat act 61 (no result: MITF act)
CCC(=O)Nc1ccc2c(c1)C(=O)N(C)C[C@@H](OC)[C@@H](C)CN(Cc1cccnc1)[C@H](C)CO2	none (no result: Env fusion inh, MITF act, Wnt bcat act)
O=C(/C=C/c1ccc(Cl)c(Cl)c1)Nc1cccnc1	esBAF inh 41.8, MITF act inconclusive
Cc1ccc(-c2cc3nc(NCCc4ccncc4)n(C)c(=O)c3s2)cc1	Wnt bcat act 42 (no result: MITF act)
C[C@H](CO)N1C[C@H](C)[C@H](CN(C)CC2CC2)Oc2cc(-c3ccc(C#N)cc3)ccc2S1(=O)=O	none (no result: MITF act, Wnt bcat act)
O=C(Nc1nc2ccccc2s1)Nc1ccc(F)cc1F	Wnt bcat act 37.9 (no result: MITF act)
COc1ccc(C2/C(=C(/O)c3ccc(C)cc3)C(=O)C(=O)N2c2ccccn2)cc1 (stereo unspecified)	none
COc1ccc(N2C(=O)c3cccc4c(N(C)CCO)ccc(c34)C2=O)cc1	esBAF inh 42.8 (no result: MITF act)
CC1=Nc2ccccc2N=C(NC(=O)c2ccccc2)C1c1ccc(Cl)cc1 (stereo unspecified)	Env fusion inh 69.4
C[C@H](NC(=O)C[C@@H]1CC[C@H](NC(=O)Cc2ccccn2)[C@@H](CO)O1)c1ccccc1	none (no result: MITF act, Wnt bcat act)
Cc1ccccc1Nc1nc(N)nc(CCl)n1	none (no result: esBAF inh, MITF act)
Cc1ccc2c(c1)C(=NC1CCCCC1)c1cc3ccccc3nc1-2	none (no result: Cneo AK release, esBAF inh)
Cn1c(=O)n(CCOc2ccc([N+](=O)[O-])cc2)c2ccccc21	none (no result: esBAF inh, MITF act)
CN1CC(c2ccccc2)C2(SC(=S)N(Cc3ccco3)C2=O)C12C(=O)Nc1ccccc12 (stereo unspecified)	Env fusion inh 77 (no result: ERAP1 HTS inh, Wnt bcat act)
CC1CCN(C(=O)CSCc2ccc(Cl)cc2)CC1	esBAF inh 49.4, MITF act inconclusive (no result: Env fusion inh, ERAP1 HTS inh, Wnt bcat act)
CN(C(=O)COc1ccc(Cl)cc1Br)C1CCCCC1	esBAF inh 47.5
CC(C)(C)c1ccc(NC(=O)Nc2ccc(OCC(=O)N3CCOCC3)cc2)cc1	MITF act 90 (no result: Cneo AK release, esBAF inh)
COc1ccccc1S(=O)(=O)Nc1ccc2c(c1)OC[C@@H](C)NC[C@H](C)[C@H](OC)CN(C)C2=O	none (no result: MITF act, Wnt bcat act)
Oc1ccc(/C=N/Nc2ncc(Cl)cc2Cl)cc1	esBAF inh 44.3, MITF act 87.9
O=C(Nc1ccccc1F)Nc1ccc([N+](=O)[O-])cc1Cl	Wnt bcat act 42.8 (no result: Cneo AK release, esBAF inh)
O=C1[C@H]2[C@@H](c3ccc(F)cc3)N3C(=O)N(c4cccc(Cl)c4)C(=O)[C@@]3(Cc3ccc(Cl)cc3)[C@H]2C(=O)N1C1CCCCC1	Env fusion inh 99.0
Oc1ccc(-c2nccs2)cc1	none
COc1ccc(C#Cc2ccc3c(c2)[C@]2(C(=O)N3)[C@H](c3ccc(O)cc3)N3[C@H](c4ccccc4)[C@H](c4ccccc4)OC(=O)[C@H]3[C@@H]2C(=O)NC[C@H](O)c2ccccc2)cc1	none (no result: esBAF inh, MITF act, Wnt bcat act)
C[C@@H]1CN([C@H](C)CO)C(=O)c2cc(NC(=O)CCN3CCOCC3)ccc2O[C@H]1CN(C)Cc1ccc2c(c1)OCO2	none (no result: MITF act, Wnt bcat act)
Cc1cccc(/C(N)=N/OC(=O)COc2ccccc2Cl)c1	none (no result: Cneo AK release, esBAF inh, Wnt bcat act)
CC(C)NC(=O)N1[C@H](CO)[C@@H]2c3ccccc3N(C(=O)Nc3ccc(Cl)cc3)C[C@@H]21	none (no result: Env fusion inh, MITF act, Wnt bcat act)
CCOC(=O)C1=C(C)N=c2s/c(=C/c3ccc(OCC(=O)O)c(OC)c3)c(=O)n2C1c1ccc(Cl)cc1 (stereo unspecified)	none (no result: Cneo AK release, esBAF inh, MITF act, ERAP1 HTS inh)
COc1cc(OC)cc(-c2nc(-c3ccccc3)no2)c1	esBAF inh 48 (no result: ERAP1 HTS inh)
COc1ccc(S(=O)(=O)Nc2cccc3c2O[C@H](CN(C)S(=O)(=O)c2cn(C)cn2)[C@@H](C)CN([C@@H](C)CO)C3=O)cc1	none (no result: Env fusion inh, MITF act, Wnt bcat act)
O=C(C[C@@H]1CC[C@H]2[C@@H](COC[C@H](O)CN2CC2CCCCC2)O1)NCc1ccc(Cl)cc1	none (no result: Env fusion inh, MITF act, Wnt bcat act)
O=S(=O)(c1ccccc1)n1ccc(-c2cnc(-c3ccccc3)s2)n1	MITF act 98, Wnt bcat act 45 (no result: esBAF inh, ERAP1 HTS inh)
CC(C)(CC(=O)O)CC(=O)N1CCN(c2nc3ccc(Cl)cc3s2)CC1	none (no result: Env fusion inh, ERAP1 HTS inh, Wnt bcat act)
C[C@@H]1CN([C@@H](C)CO)C(=O)Cc2cc(NC(=O)c3ccncc3)ccc2O[C@@H]1CN(C)C(=O)Nc1ccc2c(c1)OCO2	none (no result: MITF act, Wnt bcat act)
Cc1noc(C)c1NC(=O)Nc1ccc2c(c1)C(=O)N([C@@H](C)CO)C[C@@H](C)[C@@H](CN(C)C(=O)NC(C)C)O2	none (no result: Env fusion inh, MITF act, Wnt bcat act)
O=C(NC1CCCC1)c1cc(-c2ccc(Cl)cc2Cl)on1	MITF act 97.4
CCCCCCSc1cccc(-c2nc3ccc(Cl)cn3c2NCc2ccccc2)c1	Env fusion inh 72.3!
COc1ccc(S(=O)(=O)N(C)C[C@@H]2Oc3ccc(NC(=O)Nc4ccc(C(F)(F)F)cc4)cc3C(=O)N([C@@H](C)CO)C[C@@H]2C)cc1	Env fusion inh 67.4[16.7 µM] (no result: MITF act, Wnt bcat act)
Clc1cc2nc(-c3cccnc3Cl)[nH]c2cc1Cl	MITF act 89, Wnt bcat act 47
CCC(=O)c1ccc(OCc2ccccc2)c(OC)c1	esBAF inh 95, MITF act 101 (no result: Cneo AK release, Env fusion inh, ERAP1 HTS inh, Wnt bcat act)
CCC(=O)N1[C@@H](CO)[C@@H](c2ccccc2)[C@@H]1CN(C)C(=O)c1ccccc1F	none (no result: Env fusion inh, MITF act, Wnt bcat act)
N/C(=N\NC(=O)Nc1ccc(Cl)cc1)c1ccccn1	esBAF inh 47
COCC(=O)Nc1ccc2c(c1)[C@H]1C[C@@H](CC(=O)N3CCCCC3)O[C@@H](CO)[C@H]1O2	none (no result: MITF act, ERAP1 HTS inh, Wnt bcat act)
Oc1ccc(-c2nccc(-c3ccc(F)cc3)n2)cc1	esBAF inh inconclusive, MITF act 92
O=C(CC(=O)Nc1ccccc1F)Nc1ccccc1F	none
CCNS(=O)(=O)c1ccc(CCC(=O)Nc2cc(Cl)ccc2Oc2ccccc2)cc1	Env fusion inh 107 (no result: ERAP1 HTS inh)
C[C@@H]1CN([C@@H](C)CO)C(=O)c2cc(NC(=O)Nc3ccc(F)cc3)ccc2O[C@@H]1CN(C)Cc1ccc(C(=O)O)cc1	none (no result: Env fusion inh, MITF act, Wnt bcat act)
O=C(Nc1ccccc1)N1CC=C(c2ccc(F)cc2)CC1	esBAF inh 61, MITF act 103 (no result: Env fusion inh, ERAP1 HTS inh, Wnt bcat act)
O=C(NC(=O)c1ccc(Cl)cc1)OC1CCCCC1	none (no result: esBAF inh, ERAP1 HTS inh, Wnt bcat act)
CC(=O)Nc1ccc(N=C(C2=C(O)c3ccccc3C2=O)c2ccccc2)cc1	none (no result: Cneo AK release, esBAF inh)
C[C@@H]1CN([C@H](C)CO)C(=O)Cc2cc(NS(=O)(=O)c3ccccc3)ccc2O[C@@H]1CN(C)Cc1ccc(C(=O)O)cc1	none (no result: Cneo AK release, MITF act, Wnt bcat act)
C[C@H]1CCCCO[C@H](CN(C)Cc2ccc(C(F)(F)F)cc2)[C@@H](C)CN([C@@H](C)CO)C(=O)c2cc(NC(=O)Nc3cccc4ccccc34)ccc2O1	none (no result: MITF act, ERAP1 HTS inh, Wnt bcat act)
COc1cc(SC)ccc1C(=O)Nc1ccccn1	none (no result: esBAF inh)
